In publication PMC11056977 (Journal of Medicinal Chemistry, 2024):
Ends that are not written are not given here.

Assays:
[1] = system: BRD4; assay: Immunoblotting of BRD4 protein; type: cell-based; conditions: MCF7 cells, MZ1 1 μM, 24 h, compared with TAT-PiET-PROTAC 10 μM
[2] = system: c-Myc, N-myc, CCND1 expression in MDA-MB-231 cells; assay: RT-qPCR and immunoblotting of BRD4/JMJD6 target genes, MDA-MB-231 cells; type: cell-based; conditions: 10 μM 6 h in cells; xenograft tumor samples; RT-qPCR
[3] = system: tamoxifen-resistant T47D cells; assay: Cell proliferation and colony formation, tamoxifen-resistant T47D; type: cell-based; conditions: peptide inhibitors 10 μM, tamoxifen 3 μM, cell proliferation and colony formation assay
Summary of the method: (§1)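 Resistant lines (MCF7 in DMEM; T47D in RPMI-1640; 10% FBS, 37 °C, 5% CO2) given peptide inhibitor 10 μM and tamoxifen 3 μM, alone or combined. Proliferation: 2 × 10^3 cells/well for the days indicated, then tetrazolium (CellTiter 96 Aqueous One) reagent for 1 h at 37 °C and absorbance at 490 nm. Colonies: 1 × 10^3 cells/well for 2 weeks, crystal violet stain dissolved in 10% acetic acid, read at 590 nm.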

[4] = system: MDA-MB-231 cell-derived xenografts; assay: MDA-MB-231 cell-derived xenograft mouse model; type: in vivo, BALB/c nude mice; conditions: tumor samples, 25 mg/kg ip every 2 days
Summary of the method: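 Female BALB/c nude mice (4–6 weeks) were implanted subcutaneously with 5 × 10^6 MDA-MB-231 cells in PBS and randomized at ~50 mm3. Peptide in normal saline was given at 25 mg/kg i.p. every 2 days. Tumours were analysed by RT-qPCR for c-Myc, N-myc and CCND1 (three biological repeats).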

[5] = system: c-Myc, N-myc, CCND1 expression in MCF7 cells; assay: RT-qPCR and immunoblotting of BRD4/JMJD6 target genes, MCF7 cells; type: cell-based; conditions: 10 μM 6 h in cells; xenograft tumor samples; RT-qPCR
[6] = system: MCF7 cell-derived xenografts; assay: MCF7 cell-derived xenograft mouse model; type: in vivo, BALB/c nude mice; conditions: tumor samples, 25 mg/kg ip every 2 days
Summary of the method: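 Female BALB/c nude mice (4–6 weeks) implanted subcutaneously with 5 × 10^6 MCF7 cells in PBS, with estrogen (E2, 10–2 M) brushed on every 2 days. Randomized at ~50 mm3 tumor volume. Test peptide was given in normal saline, 25 mg/kg i.p., every 2 days. Tumor lysates (Tris-HCl pH 7.4, NaCl, EDTA, 1% Triton X-100) were immunoblotted after 10% SDS-PAGE.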

[7] = system: tamoxifen-resistant MCF7 cells; assay: Cell proliferation and colony formation, tamoxifen-resistant MCF7; type: cell-based; conditions: peptide inhibitors 10 μM, tamoxifen 3 μM, cell proliferation and colony formation assay
Summary of the method: as §1

Row | Compound | degradation of full-length BRD4 protein [1] | mRNA levels of BRD4 or JMJD6, MDA-MB-231 (culture cells or xenografts) [2] | sensitivity of tamoxifen-resistant T47D cells to tamoxifen [3] | c-Myc, N-myc, and CCND1 mRNA and protein levels in MDA-MB-231 cell-derived xenografts [4] | degradation of BRD4 and JMJD6 in MDA-MB-231 cell-derived xenografts ([4]; immunoblot) | mRNA levels of BRD4 or JMJD6, MCF7 (culture cells or xenografts) [5] | c-Myc, N-myc, and CCND1 mRNA and protein levels in MCF7 cell-derived xenografts [6] | degradation of BRD4 and JMJD6 in MCF7 cell-derived xenografts ([6]; immunoblot) | resensitization of tamoxifen-resistant MCF7 cells to tamoxifen [7]
1 | Cc1ncsc1-c1ccc(CNC(=O)[C@@H]2C[C@@H](O)CN2C(=O)[C@@H](NC(=O)COCCOCCOCCNC(=O)C[C@@H]2N=C(c3ccc(Cl)cc3)c3c(sc(C)c3C)-n3c(C)nnc32)C(C)(C)C)cc1 [MZ1] | induced the degradation of full-length BRD4 protein as effectively as TAT-PiET-PROTAC (10 μM) | – | – | – | – | – | – | – | –
2 | TAT-PiET-PROTAC: PROTAC-modified TAT-PiET: VHL ligand peptide joined by AHX to the C-terminus (YGRKKRRQRRRRNQKFKCGE; not fully specified (C-terminus)) | – | did not affect | became sensitive to tamoxifen | significant decrease | induced the degradation of BRD4 and JMJD6 in xenografts | did not affect | significant decrease | induced the degradation of BRD4 and JMJD6 in xenografts | resensitized
3 | YGRKKRRQRRRRNQKFKCGE [TAT-PiET] | – | did not affect | became sensitive to tamoxifen | significant decrease | – | did not affect | significant decrease | – | resensitized
